In ChEMBL document CHEMBL5058577, “EUbOPEN Chemogenomics Library 2 (Multiplex)” (2022):

System: HEK-293T
Assay: Multiplex assay against HEK293T
Format: toxicity, cell-based
Conditions: human
Summary of the method: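 Imaging took place on a CQ1 microscope at 37°C and 5% CO2 once compound had been added to live cells stained at seeding with Hoechst33342, BioTracker Green Microtubule Cytoskeleton Dye, MitoTracker Red and Annexin V Alexa Fluor 680. CellPathfinder machine-learning gating classed cells as Hoechst high-intensity objects or normal cells, classed normal cells as having healthy, pyknosed or fragmented nuclei, and classed pyknosed cells as mitotic or apoptotic. Tubulin, mitochondrial-mass and membrane-permeability phenotypes are per cents of the healthy-nucleus cells.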

[1] = 12 h, 1 µM, compound concentration 1 uM, replicate 1
[2] = 12 h, 1 µM, compound concentration 1 uM, replicate 2
[3] = 12 h, 10 µM, compound concentration 10 uM, replicate 1
[4] = 12 h, 10 µM, compound concentration 10 uM, replicate 2
[5] = 24 h, 1 µM, compound concentration 1 uM, replicate 1
[6] = 24 h, 1 µM, compound concentration 1 uM, replicate 2
[7] = 24 h, 10 µM, compound concentration 10 uM, replicate 1
[8] = 24 h, 10 µM, compound concentration 10 uM, replicate 2
[9] = 48 h, 1 µM, compound concentration 1 uM, replicate 1
[10] = 48 h, 1 µM, compound concentration 1 uM, replicate 2
[11] = 48 h, 10 µM, compound concentration 10 uM, replicate 1
[12] = 48 h, 10 µM, compound concentration 10 uM, replicate 2

## COc1cc(NC(=O)CCN2CCC(OC(=O)Nc3ccccc3-c3ccccc3)CC2)c(Cl)cc1CNC[C@H](O)c1ccc(O)c2[nH]c(=O)ccc12 [BATEFENTEROL]
[1]
  Population Apoptotic (%): 42%
  Population Fragmented Nuclei (%): 4%
  Population Healthy Nuclei (%): 81%
  Population Hoechst High Intensity Objects (%): 7%
  Population Membrane Permeable-Phenotype (%): 0%
  Population Mitochondria Different-Phenotype (%): 65%
  Population Mitotic Cells (%): 57%
  Population Normal (%): 92%
  Population Pyknosed Nuclei (%): 14%
  Population Tubulin-Different-Phenotype (%): 44%
  Total Cell Count: 420
[2]
  Population Apoptotic (%): 47%
  Population Fragmented Nuclei (%): 3%
  Population Healthy Nuclei (%): 78%
  Population Hoechst High Intensity Objects (%): 8%
  Population Mitochondria Different-Phenotype (%): 84%
  Population Mitotic Cells (%): 52%
  Population Normal (%): 91%
  Population Pyknosed Nuclei (%): 17%
  Population Tubulin-Different-Phenotype (%): 41%
  Total Cell Count: 285
[3]
  Population Apoptotic (%): 100%
  Population Fragmented Nuclei (%): 90%
  Population Healthy Nuclei (%): 0%
  Population Hoechst High Intensity Objects (%): 31%
  Population Membrane Permeable-Phenotype (%): 0%
  Population Mitochondria Different-Phenotype (%): 0%
  Population Mitotic Cells (%): 0%
  Population Normal (%): 68%
  Population Pyknosed Nuclei (%): 9%
  Population Tubulin-Different-Phenotype (%): 0%
  Total Cell Count: 16
[4]
  Population Apoptotic (%): 52%
  Population Fragmented Nuclei (%): 5%
  Population Healthy Nuclei (%): 72%
  Population Hoechst High Intensity Objects (%): 11%
  Population Membrane Permeable-Phenotype (%): 1%
  Population Mitochondria Different-Phenotype (%): 87%
  Population Mitotic Cells (%): 47%
  Population Normal (%): 88%
  Population Pyknosed Nuclei (%): 22%
  Population Tubulin-Different-Phenotype (%): 67%
  Total Cell Count: 303
[5]
  Population Apoptotic (%): 44%
  Population Fragmented Nuclei (%): 9%
  Population Healthy Nuclei (%): 77%
  Population Hoechst High Intensity Objects (%): 5%
  Population Membrane Permeable-Phenotype (%): 0%
  Population Mitochondria Different-Phenotype (%): 59%
  Population Mitotic Cells (%): 55%
  Population Normal (%): 94%
  Population Pyknosed Nuclei (%): 12%
  Population Tubulin-Different-Phenotype (%): 35%
  Total Cell Count: 527
[6]
  Population Apoptotic (%): 41%
  Population Fragmented Nuclei (%): 7%
  Population Healthy Nuclei (%): 82%
  Population Hoechst High Intensity Objects (%): 8%
  Population Mitochondria Different-Phenotype (%): 65%
  Population Mitotic Cells (%): 58%
  Population Normal (%): 91%
  Population Pyknosed Nuclei (%): 9%
  Population Tubulin-Different-Phenotype (%): 27%
  Total Cell Count: 403
[7]
  Population Apoptotic (%): 0%
  Population Fragmented Nuclei (%): 87%
  Population Healthy Nuclei (%): 12%
  Population Hoechst High Intensity Objects (%): 33%
  Population Membrane Permeable-Phenotype (%): 0%
  Population Mitochondria Different-Phenotype (%): 100%
  Population Mitotic Cells (%): 0%
  Population Normal (%): 66%
  Population Pyknosed Nuclei (%): 0%
  Population Tubulin-Different-Phenotype (%): 100%
  Total Cell Count: 12
[8]
  Population Apoptotic (%): 56%
  Population Fragmented Nuclei (%): 6%
  Population Healthy Nuclei (%): 73%
  Population Hoechst High Intensity Objects (%): 7%
  Population Mitochondria Different-Phenotype (%): 89%
  Population Mitotic Cells (%): 43%
  Population Normal (%): 93%
  Population Pyknosed Nuclei (%): 19%
  Population Tubulin-Different-Phenotype (%): 78%
  Total Cell Count: 357
[9]
  Population Apoptotic (%): 35%
  Population Fragmented Nuclei (%): 15%
  Population Healthy Nuclei (%): 75%
  Population Hoechst High Intensity Objects (%): 3%
  Population Membrane Permeable-Phenotype (%): 0%
  Population Mitochondria Different-Phenotype (%): 36%
  Population Mitotic Cells (%): 65%
  Population Normal (%): 96%
  Population Pyknosed Nuclei (%): 8%
  Population Tubulin-Different-Phenotype (%): 17%
  Total Cell Count: 744
[10]
  Population Apoptotic (%): 51%
  Population Fragmented Nuclei (%): 13%
  Population Healthy Nuclei (%): 79%
  Population Mitochondria Different-Phenotype (%): 42%
  Population Mitotic Cells (%): 48%
  Population Pyknosed Nuclei (%): 6%
  Total Cell Count: 547
[11]
  Population Apoptotic (%): 100%
  Population Fragmented Nuclei (%): 58%
  Population Healthy Nuclei (%): 25%
  Population Hoechst High Intensity Objects (%): 7%
  Population Membrane Permeable-Phenotype (%): 0%
  Population Mitochondria Different-Phenotype (%): 66%
  Population Mitotic Cells (%): 0%
  Population Normal (%): 92%
  Population Pyknosed Nuclei (%): 16%
  Population Tubulin-Different-Phenotype (%): 66%
  Total Cell Count: 13
[12]
  Population Apoptotic (%): 57%
  Population Fragmented Nuclei (%): 11%
  Population Healthy Nuclei (%): 76%
  Population Mitochondria Different-Phenotype (%): 76%
  Population Mitotic Cells (%): 42%
  Population Pyknosed Nuclei (%): 11%
  Population Tubulin-Different-Phenotype (%): 74%
  Total Cell Count: 427
